Laboratory results reported in ChEMBL document CHEMBL4130355, “Development of a series of novel 4-anlinoquinazoline derivatives possessing quinazoline skeleton: Design, synthesis, EGFR kinase inhibitory efficacy, and evaluation of anticancer activities in vitro” (Eur J Med Chem, 2017).

Key:
SH-SY5Y = assay: Antiproliferative activity against human SH-SY5Y cells after 72 hrs by MTT assay; assay type: functional, cell-based
MCF7 = assay: Antiproliferative activity against human MCF7 cells after 72 hrs by MTT assay; assay type: functional, cell-based; settings: MCF7, 72 h
A549 = assay: Antiproliferative activity against human A549 cells after 72 hrs by MTT assay; assay type: functional, cell-based; settings: A549, 72 h
HepG2 [1] = assay: Antiproliferative activity against human HepG2 cells after 72 hrs by MTT assay; assay type: functional, cell-based; settings: HepG2, 72 h
DU-145 = assay: Antiproliferative activity against human DU145 cells after 72 hrs by MTT assay; assay type: functional, cell-based; settings: DU-145, 72 h
HepG2 [2] = assay: Cytotoxicity against human HepG2 cells at 20 uM after 48 hrs by LDH release assay (reference value: 100%); assay type: functional
Summary of the method: (§1)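 LDH release. HepG2 cells at 1.0 × 10^5/well were incubated 24 h at 37 °C, then treated at 2.5–40 µM for 48 h. Cells lysed with 2% lysate for 1 h gave the full-release (100%) reference; medium-only cells were the low control. LDH in the supernatant was measured per kit. Triplicates, three independent repeats.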

HepG2 [3] = assay: Cytotoxicity against human HepG2 cells at 40 uM after 48 hrs by LDH release assay (reference value: 100%); assay type: functional
Summary of the method: (§2)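 HepG2 seeded at 1.0 × 10^5 cells/well, grown 24 h at 37 °C in 5% CO2, then dosed for 48 h. LDH in supernatant read on plate reader per kit. Maximal release (100% cytotoxicity) came from lysis with 2% (V/V) lysate for 1 h at 37 °C; medium-only cells served as natural release. Triplicate, three independent runs.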

HepG2 [4] = assay: Cytotoxicity against human HepG2 cells at 5 uM after 48 hrs by LDH release assay (reference value: 100%); assay type: functional; summary of the method: as §2
HepG2 [5] = assay: Cytotoxicity against human HepG2 cells at 10 uM after 48 hrs by LDH release assay (reference value: 100%); assay type: functional; summary of the method: as §1
HepG2 [6] = assay: Cytotoxicity against human HepG2 cells at 2.5 uM after 48 hrs by LDH release assay (reference value: 100%); assay type: functional; summary of the method: as §1

SMILES	IC50 (SH-SY5Y) [µM]	IC50 (MCF7) [µM]	IC50 (A549) [µM]	IC50 (HepG2 [1]) [µM]	IC50 (DU-145) [µM]	Activity (HepG2 [2]) [%]	Activity (HepG2 [3]) [%]	Activity (HepG2 [4]) [%]	Activity (HepG2 [5]) [%]	Activity (HepG2 [6]) [%]
COc1cc2c(Nc3ccc(C#N)cc3)ncnc2cc1OCCCN1CCc2ccccc2C1	> 100	> 100	> 100	> 100	> 100	–	–	–	–	–
COc1cc2c(Nc3ccccc3C#N)ncnc2cc1OCCCN1CCCC1	28.9	16.2	21.8	24.5	18.7	–	–	–	–	–
CCN(CC)CCCOc1cc2ncnc(Nc3ccc(C#N)cc3)c2cc1OC	> 100	> 100	50.6	59.4	68.9	–	–	–	–	–
COc1cc2c(Nc3cccc(C#N)c3)ncnc2cc1OCCCN1CCC(C)CC1	7.33	24.4	18.7	18.2	17.7	–	–	–	–	–
COc1cc2c(Nc3cccc(C#N)c3)ncnc2cc1OCCCN1CCCC1	10.6	33.9	39.9	18.2	19.1	–	–	–	–	–
COc1cc2c(Nc3cccc(C#N)c3)ncnc2cc1OCCCN1CCCCC1	11.2	44.8	37	29.5	29.1	–	–	–	–	–
COc1cc2c(Nc3ccc(C#N)cc3)ncnc2cc1OCCCN1CCC(N(C)C)CC1	24.3	31	42.4	33.6	28.3	–	–	–	–	–
COc1cc2c(Nc3ccc(C#N)cc3)ncnc2cc1OCCCN(CCO)CCO	48.1	36.8	26.1	40.3	20.2	–	–	–	–	–
COc1cc2ncnc(Nc3ccc(F)c(Cl)c3)c2cc1OCCCN1CCOCC1 [GEFITINIB]	–	–	–	–	–	45.24	47.62	48.69	45.36	42.08
CCN1CCN(CCCOc2cc3ncnc(Nc4cccc(C#N)c4)c3cc2OC)CC1	6.27	19.9	18.7	13.7	18.2	–	–	–	–	–
COc1cc2c(Nc3ccccc3C#N)ncnc2cc1OCCCN1CCCCC1	13.4	15.2	14.7	14.2	15.3	–	–	–	–	–
COc1cc2c(Nc3ccc(C#N)cc3)ncnc2cc1OCCCN1CCCCC1	18.8	35.1	23.5	20.7	24.4	–	–	–	–	–
COc1cc2c(Nc3ccc(C#N)cc3)ncnc2cc1OCCCN1CCC(O)CC1	> 100	> 100	29.9	67.9	74.9	–	–	–	–	–
CCOC(=O)C1CCN(CCCOc2cc3ncnc(Nc4ccc(C#N)cc4)c3cc2OC)CC1	47.2	34.9	89.9	57.7	52.3	–	–	–	–	–
CCN1CCN(CCCOc2cc3ncnc(Nc4ccccc4C#N)c3cc2OC)CC1	12.6	9.07	6.91	2.11	5.87	–	–	–	–	–
COc1cc2c(Nc3ccc(C#N)cc3)ncnc2cc1OCCCN1CCN(C)CC1	13	71.1	48.8	13.8	46.5	–	–	–	–	–
COc1cc2c(Nc3ccc(C#N)cc3)ncnc2cc1OCCCN1CCCC1	8.08	16.2	21.8	20.9	14.4	–	–	–	–	–

SMILES	IC50 (SH-SY5Y) [µM]	IC50 (MCF7) [µM]	IC50 (A549) [µM]	IC50 (HepG2 [1]) [µM]	IC50 (DU-145) [µM]	Activity (HepG2 [2]) [%]	Activity (HepG2 [3]) [%]	Activity (HepG2 [4]) [%]	Activity (HepG2 [5]) [%]	Activity (HepG2 [6]) [%]
COc1cc2c(Nc3ccc(C#N)cc3)ncnc2cc1OCCCN(CCO)Cc1ccccc1	> 100	> 100	47.4	> 100	> 100	–	–	–	–	–
COc1cc2c(Nc3ccc(C#N)cc3)ncnc2cc1OCCCN1CCN(c2ccncc2)CC1	31.6	22.9	25.4	12.6	22.9	–	–	–	–	–
COc1cc2c(Nc3ccccc3C#N)ncnc2cc1OCCCN1CCOCC1	> 100	98.4	46.8	3.68	68.5	–	–	–	–	–
CCN1CCN(CCCOc2cc3ncnc(Nc4ccc(C#N)cc4)c3cc2OC)CC1	5.44	29.9	16	9.58	34.4	–	–	–	–	–
COc1cc2c(Nc3ccc(C#N)cc3)ncnc2cc1OCCCN(C)Cc1ccccc1	> 100	> 100	> 100	> 100	> 100	–	–	–	–	–
COc1cc2c(Nc3ccc(C#N)cc3)ncnc2cc1OCCCN(C)CCO	83.7	41.4	29	45.2	17.4	–	–	–	–	–
COc1cc2c(Nc3cccc(C#N)c3)ncnc2cc1OCCCN1CCN(C)CC1	6.89	23.1	27.7	18.3	12.1	–	–	–	–	–
COc1cc2c(Nc3ccccc3C#N)ncnc2cc1OCCCN1CCC(C)CC1	29	31.9	22.7	4.03	11.9	–	–	–	–	–
COc1cc2c(Nc3cccc(C#N)c3)ncnc2cc1OCCCN1CCOCC1	> 100	> 100	65.5	1.89	77.8	–	–	–	–	–
COc1cc2c(Nc3ccc(C#N)cc3)ncnc2cc1OCCCN1CCCCC1CCO (stereo not given)	> 100	> 100	> 100	> 100	> 100	–	–	–	–	–
COc1cc2c(Nc3ccc(C#N)cc3)ncnc2cc1OCCCN1CCC(N2CCCCC2)CC1	9.81	19.6	30.7	8.84	15.6	–	–	–	–	–
COc1cc2c(Nc3ccc(C#N)cc3)ncnc2cc1OCCCN1CCC(CO)CC1	21.6	35.1	> 100	61.8	53.2	–	–	–	–	–
COc1cc2c(Nc3ccc(C#N)cc3)ncnc2cc1OCCCN(C)C	34.9	45	60.5	> 100	35.2	–	–	–	–	–
COc1cc2c(Nc3ccccc3C#N)ncnc2cc1OCCCN1CCN(C)CC1	32.4	17.8	23.4	26.4	19.4	–	–	–	–	–
COc1cc2c(Nc3ccc(C#N)cc3)ncnc2cc1OCCCN1CCC(C)CC1	7.9	43.1	32.3	32.1	16.6	–	–	–	–	–
COc1cc2c(Nc3ccc(C#N)cc3)ncnc2cc1OCCCN1CCN(CCO)CC1	36.8	25.2	9.82	28.1	29.3	–	–	–	–	–
COc1cc2c(Nc3ccc(C#N)cc3)ncnc2cc1OCCCN1CCOCC1	> 100	> 100	59.4	0.77	98.2	–	–	–	–	–
